From ChEMBL document CHEMBL1142862, “Selective NR1/2B N-methyl-D-aspartate receptor antagonists among indole-2-carboxamides and benzimidazole-2-carboxamides” (J Med Chem, 2007)

Key:
[1] = molecular target: T1, Glutamate receptor ionotropic, NMDA 2B (Rattus norvegicus, UniProt Q00960); experiment: Antagonist activity at NR2B NMDA receptor in Wistar rat neocortical cells assessed as inhibition of NMDA-evoked elevation of intracellular calcium concentration; type: functional, cell-based
Procedure, shortened: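 Rat primary neocortical cultures (trypsinised cortex, poly-D-lysine coated wells, glial proliferation stopped with […], serum-free N2 medium) used after 3-10 days in vitro. Compound added (<0.1% DMSO), 5 min baseline, then 40 µM NMDA and 5 min fluorescence recording.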

[2] = molecular target: T1, Glutamate receptor ionotropic, NMDA 2B; experiment: Displacement of [3H]Ro 25,6981 from NR2B NMDA receptor in rat forebrain
Procedure, shortened: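 Rat forebrain membranes were washed and suspended in 5 mM TRIS-HCl, pH 7.4, at 1 mg protein/mL. They were incubated 2 h at room temperature with 4 nM [3H]Ro-25,6981 and at least seven compound concentrations. Nonspecific binding was defined with 10 µM Ro-25,6981. Bound and free ligand were separated by GF/B filtration, and filters were counted by liquid scintillation. Results were expressed as % inhibition of specific binding.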

Mus musculus [3] = experiment: Inhibition of formalin induced nociception in orally dosed NMRI mouse by measuring pain-related licking behavior in late phase; type: functional; details: po
Procedure, shortened: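 Mice fasted 14-16 h with free 20% glucose. Compound or vehicle (5% Tween 80) given orally 15 min before s.c. injection of 20 µL 1% formalin in 0.9% saline into the dorsal right hindpaw. Licking measured at the peak of the second phase (10-60 min). ED50 reported.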

Mus musculus [4] = experiment: Inhibition of formalin induced nociception in ip dosed NMRI mouse by measuring pain-related licking behavior in late phase; type: functional
Procedure, shortened: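 Mouse formalin test: 20 µL 1% formalin in 0.9% saline injected s.c. into the dorsal right hindpaw. Compound given i.p. Pain-related licking scored at the peak of the second (persistent, 10-60 min) phase. ED50 reported.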

T1 sequence (Q00960 whole entry): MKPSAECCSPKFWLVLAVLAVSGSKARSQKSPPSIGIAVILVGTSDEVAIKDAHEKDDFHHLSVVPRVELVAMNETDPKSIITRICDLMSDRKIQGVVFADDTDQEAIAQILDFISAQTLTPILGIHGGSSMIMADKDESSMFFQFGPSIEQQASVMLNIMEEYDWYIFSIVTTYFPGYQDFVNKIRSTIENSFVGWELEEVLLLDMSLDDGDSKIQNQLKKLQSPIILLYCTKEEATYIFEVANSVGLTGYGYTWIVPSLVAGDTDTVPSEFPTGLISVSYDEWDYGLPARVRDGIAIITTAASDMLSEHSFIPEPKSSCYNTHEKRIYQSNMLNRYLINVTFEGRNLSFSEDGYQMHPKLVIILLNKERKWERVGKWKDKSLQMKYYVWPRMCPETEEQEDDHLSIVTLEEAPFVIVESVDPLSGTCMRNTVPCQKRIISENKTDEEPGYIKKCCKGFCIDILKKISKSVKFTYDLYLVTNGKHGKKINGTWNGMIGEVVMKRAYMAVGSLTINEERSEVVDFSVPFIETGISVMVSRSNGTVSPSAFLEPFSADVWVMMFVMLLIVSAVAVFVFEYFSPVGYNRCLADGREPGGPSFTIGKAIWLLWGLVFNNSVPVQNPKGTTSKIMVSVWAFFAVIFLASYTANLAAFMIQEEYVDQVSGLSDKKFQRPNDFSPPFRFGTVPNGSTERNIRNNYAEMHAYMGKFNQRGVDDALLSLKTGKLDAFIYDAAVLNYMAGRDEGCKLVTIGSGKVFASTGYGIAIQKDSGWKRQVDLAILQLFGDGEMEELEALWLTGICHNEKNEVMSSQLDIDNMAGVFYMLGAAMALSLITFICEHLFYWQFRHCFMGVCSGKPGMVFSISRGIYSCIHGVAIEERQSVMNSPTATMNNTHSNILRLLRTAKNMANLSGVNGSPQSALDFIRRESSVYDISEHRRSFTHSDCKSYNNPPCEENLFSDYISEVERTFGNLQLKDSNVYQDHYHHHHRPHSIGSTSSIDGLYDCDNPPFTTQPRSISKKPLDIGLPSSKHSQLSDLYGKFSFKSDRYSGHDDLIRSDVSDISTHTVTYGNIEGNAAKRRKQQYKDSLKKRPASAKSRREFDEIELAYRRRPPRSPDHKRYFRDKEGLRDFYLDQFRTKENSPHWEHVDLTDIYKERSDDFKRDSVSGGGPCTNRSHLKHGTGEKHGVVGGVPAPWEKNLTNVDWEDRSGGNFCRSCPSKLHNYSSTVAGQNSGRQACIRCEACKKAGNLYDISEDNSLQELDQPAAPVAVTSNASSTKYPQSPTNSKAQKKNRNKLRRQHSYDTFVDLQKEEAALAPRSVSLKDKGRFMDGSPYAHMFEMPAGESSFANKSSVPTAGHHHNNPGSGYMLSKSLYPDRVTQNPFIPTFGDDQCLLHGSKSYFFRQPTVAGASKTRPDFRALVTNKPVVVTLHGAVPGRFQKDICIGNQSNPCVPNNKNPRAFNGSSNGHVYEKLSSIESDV

O=C(c1cc2cc(O)ccc2[nH]1)N1CCC(Cc2ccccc2)CC1
IC50 [1]: 0.025 µM
IC50 [2]: 0.031 µM

O=C(c1cc2cc(O)ccc2s1)N1CCC(Cc2ccccc2)CC1
IC50 [1]: 5.61 µM
IC50 [2]: > 10 µM

O=C(c1cc2ccc(O)cc2[nH]1)N1CCC(OCc2ccccc2)CC1
IC50 [1]: 0.016 µM
IC50 [2]: 0.047 µM

O=C(c1cc2ccc(O)cc2[nH]1)N1CCC(CCc2ccccc2)CC1
IC50 [1]: 0.875 µM
IC50 [2]: 0.359 µM

O=C(c1cc2ccc(O)cc2[nH]1)N1CCC(Cc2ccc(F)cc2)CC1
IC50 [1]: 0.09 µM
IC50 [2]: 0.012 µM

O=C(c1nc2cc(O)ccc2[nH]1)N1CCC(Oc2ccc(F)cc2)CC1
IC50 [1]: 0.0029 µM
IC50 [2]: 0.006 µM

C[C@@H]([C@@H](O)c1ccc(O)cc1)N1CCC(O)(c2ccccc2)CC1 [TRAXOPRODIL]
ED50 (Mus musculus [3]): > 20 mg/kg

O=C(c1ccccc1)C1CCN(C(=O)c2cc3ccc(O)cc3[nH]2)CC1
IC50 [1]: 0.744 µM

Nc1cccc2[nH]c(C(=O)N3CCC(Cc4ccccc4)CC3)cc12
IC50 [1]: 0.0043 µM
IC50 [2]: 0.012 µM

O=C(c1cc2c(NCc3ccccc3)cccc2[nH]1)N1CCC(Cc2ccccc2)CC1
IC50 [1]: 0.047 µM
IC50 [2]: 0.191 µM

O=C(c1cc2ccc(O)cc2[nH]1)N1CCC(Oc2ccccc2)CC1
IC50 [1]: 0.107 µM
IC50 [2]: 0.089 µM

COc1ccc(CC2CCN(C(=O)c3cc4ccc(O)cc4[nH]3)CC2)cc1
IC50 [1]: 0.08 µM
IC50 [2]: 0.017 µM

Oc1ccc2cc(CN3CCC(Cc4ccccc4)CC3)[nH]c2c1
IC50 [1]: 1.16 µM

O=C(c1cc2cc(O)ccc2o1)N1CCC(Cc2ccccc2)CC1
IC50 [1]: 1.9 µM
IC50 [2]: > 10 µM

C[C@@H](CN1CCC(Cc2ccccc2)CC1)[C@@H](O)c1ccc(O)cc1
IC50 [1]: 0.159 µM
ED50 (Mus musculus [4]): 5.1 mg/kg

O=S(=O)(c1cc2ccc(O)cc2[nH]1)N1CCC(Cc2ccccc2)CC1
IC50 [1]: > 8 µM

O=C(c1nc2c(O)ccc(O)c2[nH]1)N1CCC(Cc2ccccc2)CC1
IC50 [1]: 0.003 µM
IC50 [2]: 0.01 µM

COc1ccccc1CC1CCN(C(=O)c2cc3ccc(O)cc3[nH]2)CC1
IC50 [1]: 0.249 µM

O=C(c1cc2ccc(O)cc2[nH]1)N1CCC(Cc2ccccc2)CC1
ED50 (Mus musculus [3]): 1.7 mg/kg

O=C(c1cc2c(ccc3cn[nH]c32)[nH]1)N1CCC(Cc2ccccc2)CC1
IC50 [1]: 0.058 µM
IC50 [2]: 0.064 µM

O=C(c1cc2c(ccc3[nH]ncc32)[nH]1)N1CCC(Cc2ccccc2)CC1
IC50 [1]: 0.02 µM
IC50 [2]: 0.005 µM

O=C(c1nc2cc(O)ccc2[nH]1)N1CCC(Oc2ccc(Cl)cc2)CC1
IC50 [1]: 0.0017 µM
IC50 [2]: 0.014 µM

Nc1ccc2cc(C(=O)N3CCC(Cc4ccccc4)CC3)[nH]c2c1
IC50 [1]: 0.627 µM

Nc1ccc2[nH]c(C(=O)N3CCC(Cc4ccccc4)CC3)cc2c1
IC50 [1]: 0.596 µM

O=C(c1cc2ccc(O)cc2o1)N1CCC(Cc2ccccc2)CC1
IC50 [2]: > 10 µM

O=C(c1cc2cc3[nH]c(=O)oc3cc2[nH]1)N1CCC(Cc2ccccc2)CC1
IC50 [2]: 0.023 µM

Nc1ccc2[nH]c(C(=O)N3CCC(Cc4ccccc4)CC3)nc2c1
IC50 [1]: 0.04 µM
IC50 [2]: 0.143 µM

Cc1cccc(CC2CCN(C(=O)c3nc4cc(O)ccc4[nH]3)CC2)c1
IC50 [1]: 0.0024 µM
IC50 [2]: 0.005 µM

O=C(c1cc2ccc(O)cc2[nH]1)N1CCC(c2ccccc2)CC1
IC50 [1]: > 8 µM

O=C(c1nc2ccc(O)cc2s1)N1CCC(Cc2ccccc2)CC1
IC50 [1]: 2.6 µM

CS(=O)(=O)Nc1ccc2nc(CN3CCC(Cc4ccccc4)CC3)[nH]c2c1
IC50 [1]: 0.0086 µM

O=C(c1cc2c(ccc3[nH]cnc32)[nH]1)N1CCC(Cc2ccccc2)CC1
IC50 [1]: 0.05 µM
IC50 [2]: 0.006 µM

O=C(c1cc2cc(O)cc(O)c2[nH]1)N1CCC(Cc2ccccc2)CC1
IC50 [1]: 0.031 µM
IC50 [2]: 0.106 µM

CS(=O)(=O)Nc1ccc2[nH]c(C(=O)N3CCC(Cc4ccccc4)CC3)cc2c1
IC50 [1]: 0.631 µM
IC50 [2]: 1.54 µM

O=C(c1cc2ccc(O)cc2[nH]1)N1CCC(Cc2cccc(F)c2)CC1
IC50 [1]: 0.038 µM
IC50 [2]: 0.031 µM

COc1cccc(CC2CCN(C(=O)c3nc4cc(O)ccc4[nH]3)CC2)c1
IC50 [1]: 0.0025 µM
IC50 [2]: 0.003 µM

O=C(c1nc2cc3[nH]c(=O)oc3cc2[nH]1)N1CCC(Cc2ccccc2)CC1
IC50 [1]: 0.193 µM

O=C(c1cc2c(O)cccc2[nH]1)N1CCC(Cc2ccccc2)CC1
IC50 [1]: 0.016 µM
IC50 [2]: 0.018 µM

O=C(c1cc2cccc(O)c2[nH]1)N1CCC(Cc2ccccc2)CC1
IC50 [1]: 0.165 µM
IC50 [2]: 0.38 µM

CS(=O)(=O)Nc1ccc2cc(C(=O)N3CCC(Cc4ccccc4)CC3)[nH]c2c1
IC50 [1]: 0.03 µM
IC50 [2]: 0.009 µM

CS(=O)(=O)Nc1ccc2[nH]c(C(=O)N3CCC(Cc4ccccc4)CC3)nc2c1
IC50 [1]: 0.0013 µM
IC50 [2]: 0.003 µM

O=C(c1cc2c(O)cc(O)cc2[nH]1)N1CCC(Cc2ccccc2)CC1
IC50 [1]: 0.0065 µM
IC50 [2]: 0.006 µM

O=c1[nH]c2ccc([S+]([O-])CCN3CCC(Cc4ccc(F)cc4)CC3)cc2o1 (configuration not stated) [BESONPRODIL]
ED50 (Mus musculus [3]): 2.4 mg/kg

CS(=O)(=O)Nc1cccc2[nH]c(C(=O)N3CCC(Cc4ccccc4)CC3)cc12
IC50 [2]: 0.215 µM

COc1ccc(CC2CCCCN2C(=O)c2cc3ccc(O)cc3[nH]2)cc1 (configuration not stated)
IC50 [1]: > 8 µM

Cn1c(C(=O)N2CCC(Cc3ccccc3)CC2)cc2ccc(O)cc21
IC50 [1]: 5.77 µM

Cc1ccc(CC2CCN(C(=O)c3cc4ccc(O)cc4[nH]3)CC2)cc1
IC50 [1]: 0.208 µM
IC50 [2]: 0.028 µM

O=C(c1cc2ccc(O)cc2[nH]1)N1CCC(C(O)c2ccccc2)CC1 (configuration not stated)
IC50 [1]: 0.111 µM
IC50 [2]: 0.06 µM

Cc1ccc(OC2CCN(C(=O)c3nc4cc(O)ccc4[nH]3)CC2)cc1
IC50 [1]: 0.0011 µM
IC50 [2]: 0.003 µM

N=C(c1cc2ccc(O)cc2[nH]1)N1CCC(Cc2ccccc2)CC1
IC50 [1]: 0.0085 µM
IC50 [2]: 0.01 µM
